40 molecules from ChEMBL document CHEMBL1156227, “New aromatic monoesters of alpha-aminoaralkylphosphonic acids as inhibitors of aminopeptidase N/CD13” (Bioorg Med Chem, 2010) can be followed below.

A value given as a limit tells only on which side of the number the result lay.

Assay [1] deals with T1, Aminopeptidase N (Sus scrofa, UniProt P15145).
T1 sequence (P15145 whole entry): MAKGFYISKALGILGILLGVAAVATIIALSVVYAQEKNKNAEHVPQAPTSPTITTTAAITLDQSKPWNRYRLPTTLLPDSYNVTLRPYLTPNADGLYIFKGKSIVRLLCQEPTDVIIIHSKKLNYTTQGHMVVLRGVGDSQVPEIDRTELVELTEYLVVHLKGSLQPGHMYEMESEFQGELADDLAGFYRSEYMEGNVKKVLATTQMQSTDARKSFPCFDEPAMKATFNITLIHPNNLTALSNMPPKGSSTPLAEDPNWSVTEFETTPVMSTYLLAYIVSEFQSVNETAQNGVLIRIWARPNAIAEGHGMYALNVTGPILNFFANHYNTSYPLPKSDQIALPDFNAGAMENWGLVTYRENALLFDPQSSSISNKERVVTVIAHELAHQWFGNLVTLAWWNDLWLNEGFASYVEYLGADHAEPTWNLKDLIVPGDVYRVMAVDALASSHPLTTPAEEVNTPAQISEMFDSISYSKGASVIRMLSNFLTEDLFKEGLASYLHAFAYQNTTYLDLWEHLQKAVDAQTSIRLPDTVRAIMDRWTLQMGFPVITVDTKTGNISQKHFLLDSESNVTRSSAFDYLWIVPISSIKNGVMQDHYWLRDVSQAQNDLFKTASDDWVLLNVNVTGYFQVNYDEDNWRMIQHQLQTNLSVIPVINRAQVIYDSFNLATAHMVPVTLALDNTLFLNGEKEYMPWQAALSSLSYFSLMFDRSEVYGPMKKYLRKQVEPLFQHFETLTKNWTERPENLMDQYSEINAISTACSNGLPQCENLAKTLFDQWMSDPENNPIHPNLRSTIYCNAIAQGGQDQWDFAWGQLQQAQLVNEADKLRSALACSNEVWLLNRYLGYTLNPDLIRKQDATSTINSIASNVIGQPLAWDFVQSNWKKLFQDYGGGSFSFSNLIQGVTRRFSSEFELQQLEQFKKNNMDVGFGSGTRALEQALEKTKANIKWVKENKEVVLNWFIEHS
Kind of assay: Inhibition of pig kidney aminopeptidase N using Leu-AMC as substrate.

In assay [2] the test system is PANC-1. Kind of assay: Cytotoxicity against human PANC1 cells assessed as cell growth inhibition at 300 uM after 72 hrs by XTT assay relative to control. The class given is functional. The arrangement: scale not given: the % may be the effect or the level left. In short, it runs like this:
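PANC-1 cells cultured adherent in DMEM with 2 mM L-glutamine, 10% non-heat-inactivated FBS and penicillin–streptomycin at 37 °C, 5% CO2. Inhibitor (0–300 μM, 0.1 M NaOH stock diluted in medium) applied 72 h, with controls given matching 0.1 M NaOH. XTT incubation 4 h, A490 read, values normalised to untreated culture as percentage growth.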
(In general: Tetrazolium assays rely on reduction of a dye to a coloured formazan, in cell work by metabolically active cells.)

Assay [3] relates to HT-1080. Kind of assay: Cytotoxicity against human HT1080 cells assessed as cell growth inhibition at 300 uM after 72 hrs by XTT assay relative to control. It is filed as functional. The arrangement: scale not given: the % may be the effect or the level left. In short, it runs like this:
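HT-1080 cells kept adherent in DMEM plus 2 mM L-glutamine, 10% heat-inactivated FBS and penicillin–streptomycin at 37 °C, 5% CO2. Exposed 72 h to inhibitor (0–300 μM; 0.1 M NaOH stock diluted in medium), with vehicle controls given matching 0.1 M NaOH. XTT staining for 4 h, absorbance at 490 nm, expressed as percentage growth relative to untreated culture.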

The subject of assay [4] is HT-1080. The experiment in a line: Cytotoxicity against human HT1080 cells assessed as cell growth inhibition after 72 hrs by XTT assay in the presence of TNFalpha relative to control. The arrangement: scale not given: the % may be the effect or the level left. It is filed as functional. In short, it runs like this: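 HT-1080 cells grown adherent in DMEM with 2 mM L-glutamine, 10% heat-inactivated FBS and penicillin–streptomycin at 37 °C, 5% CO2. Inhibitor (0–300 μM, from 0.1 M NaOH stock, diluted in medium) co-applied with TNF-α (0–30 μg/ml) for 72 h. Controls received matching 0.1 M NaOH. XTT added for 4 h, A490 read, normalised to untreated cells.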

Assay [5] addresses Aminopeptidase N (Homo sapiens, UniProt P15144). The experiment in a line: Inhibition of aminopeptidase N.
A further assay has as its target Cytosol aminopeptidase (Homo sapiens, UniProt P28838). Kind of assay: Inhibition of leucine aminopeptidase.
Assay [6] deals with HT-1080. The experiment in a line: Cytotoxicity against human HT1080 cells assessed as cell growth inhibition after 72 hrs by XTT assay. It is filed as functional. More on the design: scale not given: the % may be the effect or the level left. In a few lines:
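HT-1080 cells cultured adherent in DMEM with 2 mM L-glutamine, 10% heat-inactivated FBS and 1% penicillin–streptomycin at 37 °C, 5% CO2. Exposed 72 h to inhibitor (0–300 μM from 0.1 M NaOH stocks diluted in medium; NaOH vehicle controls), with or without TNF-α (0–30 μg/ml). XTT for 4 h, absorbance at 490 nm, growth expressed relative to untreated cells; mean ± one SD.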

Assay [7] relates to PANC-1. The experiment in a line: Cytotoxicity against human PANC1 cells assessed as cell growth inhibition after 72 hrs by XTT assay. The class given is functional. The arrangement: scale not given: the % may be the effect or the level left. In short, it runs like this: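 PANC-1 cells grown adherent in DMEM with 2 mM L-glutamine, 10% uninactivated FBS and 1% penicillin–streptomycin at 37 °C, 5% CO2. Treated 72 h with inhibitor (0–300 μM; stocks in 0.1 M NaOH, diluted in medium; vehicle controls), alone or with TNF-α (0–30 μg/ml). XTT added for 4 h; absorbance read at 490 nm and normalised to untreated cultures; mean ± one SD.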

Chain of Cytosol aminopeptidase (P28838 whole entry): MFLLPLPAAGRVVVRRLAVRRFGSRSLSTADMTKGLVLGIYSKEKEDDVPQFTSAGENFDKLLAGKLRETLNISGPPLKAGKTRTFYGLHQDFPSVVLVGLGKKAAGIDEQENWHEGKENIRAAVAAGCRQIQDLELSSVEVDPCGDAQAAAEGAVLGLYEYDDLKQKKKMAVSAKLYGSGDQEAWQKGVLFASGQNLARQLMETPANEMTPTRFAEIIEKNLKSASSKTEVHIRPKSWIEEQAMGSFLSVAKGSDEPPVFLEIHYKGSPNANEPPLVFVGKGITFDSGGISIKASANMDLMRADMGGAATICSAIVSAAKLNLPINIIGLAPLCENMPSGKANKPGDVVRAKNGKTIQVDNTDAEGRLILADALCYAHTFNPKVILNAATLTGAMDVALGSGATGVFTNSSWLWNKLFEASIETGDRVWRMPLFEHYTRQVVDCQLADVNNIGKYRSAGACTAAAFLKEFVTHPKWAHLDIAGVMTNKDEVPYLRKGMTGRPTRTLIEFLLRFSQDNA
Chain of Aminopeptidase N (Homo sapiens, UniProt P15144) (P15144 whole entry): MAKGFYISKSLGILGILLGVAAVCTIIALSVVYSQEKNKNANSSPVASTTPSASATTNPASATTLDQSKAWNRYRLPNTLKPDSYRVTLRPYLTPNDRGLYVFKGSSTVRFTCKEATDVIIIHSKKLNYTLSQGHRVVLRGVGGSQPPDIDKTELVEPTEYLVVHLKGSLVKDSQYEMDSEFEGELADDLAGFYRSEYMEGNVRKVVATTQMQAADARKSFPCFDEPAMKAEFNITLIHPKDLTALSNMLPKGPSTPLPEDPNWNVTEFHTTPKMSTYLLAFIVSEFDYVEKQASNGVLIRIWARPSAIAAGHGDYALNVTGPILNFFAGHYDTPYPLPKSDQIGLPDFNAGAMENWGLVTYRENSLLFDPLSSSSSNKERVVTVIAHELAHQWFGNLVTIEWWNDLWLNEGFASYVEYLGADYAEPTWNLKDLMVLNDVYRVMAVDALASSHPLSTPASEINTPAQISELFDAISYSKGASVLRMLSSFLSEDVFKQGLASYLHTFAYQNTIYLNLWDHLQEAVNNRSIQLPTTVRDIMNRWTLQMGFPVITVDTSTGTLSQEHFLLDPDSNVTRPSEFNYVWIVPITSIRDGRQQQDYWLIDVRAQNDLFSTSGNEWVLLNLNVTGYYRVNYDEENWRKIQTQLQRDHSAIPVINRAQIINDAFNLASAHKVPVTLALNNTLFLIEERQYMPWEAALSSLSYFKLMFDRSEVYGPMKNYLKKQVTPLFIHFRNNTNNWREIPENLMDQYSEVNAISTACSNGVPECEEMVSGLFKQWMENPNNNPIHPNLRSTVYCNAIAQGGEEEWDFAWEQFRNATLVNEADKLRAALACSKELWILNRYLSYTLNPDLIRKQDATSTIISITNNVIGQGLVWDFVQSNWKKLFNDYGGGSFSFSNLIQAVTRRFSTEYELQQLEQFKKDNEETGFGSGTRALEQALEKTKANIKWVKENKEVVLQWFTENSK

Broadly, the IC50 is the concentration that gives 50% inhibition. In turn, `COc1ccc(OP(=O)(O)C(N)CCc2ccccc2)cc1` (stereo unspecified) showed an IC50 at Aminopeptidase N [1] of 2.9 µM.
In the case of `CCC(N)P(=O)(O)Oc1ccc(C(=O)O)cc1` (stereo unspecified), inhibition at Aminopeptidase N [1] was half-maximal at 200 µM (IC50).
Still for that read-out and setting: for `CCCCC(N)P(=O)(O)Oc1ccc(C)cc1` (stereo unspecified) the value was 1 µM.
In turn, `CCC(N)P(=O)(O)Oc1ccc(C(C)(C)C)cc1` (stereo unspecified) registered a half-inhibitory concentration (IC50) against Aminopeptidase N [1] of 1.1 µM. For the same molecule, the Activity with PANC-1 [2] is 26%; in the assay with HT-1080 [3], 36%; with HT-1080 [4] it was 60%.
The molecule `CC(C)(C)CC(C)(C)c1ccc(OP(=O)(O)C(N)CCc2ccccc2)cc1` (stereo unspecified) gave an IC50 at Aminopeptidase N [1] of 6.3 µM.
`CCC(N)P(=O)(O)Oc1ccc(C)cc1` (stereo unspecified): at Aminopeptidase N [1], 7 µM corresponded to half-maximal inhibition (IC50).
In turn, `CCCCC(N)P(=O)(O)Oc1ccc(OC)cc1` (stereo unspecified) registered a 50% inhibitory concentration (IC50) at Aminopeptidase N [1] of 210 µM.
Same read-out and setting: the result for `Cc1cc(C)c(C)c(OP(=O)(O)C(C)N)c1` (stereo unspecified) reads 14 µM; that for `CCCCC(N)P(=O)(O)Oc1cc(C)ccc1C` (stereo unspecified), 200 µM.
The molecule `CCC(N)P(=O)(O)Oc1ccc(C)c(C)c1` (stereo unspecified) registered an IC50 on Aminopeptidase N [1] of 3 µM.
Molecule `CC(N)P(=O)(O)O` (stereo unspecified) had an IC50 on Aminopeptidase N [1] of 42 µM.
On Aminopeptidase N [1], `CCCCC(N)P(=O)(O)Oc1ccc(C(=O)O)cc1` (stereo unspecified) gave a 50% inhibitory concentration (IC50) of 55 µM.
Molecule `NC(c1ccccc1)P(=O)(O)O` (stereo unspecified) [AMINO(PHENYL)METHYLPHOSPHONIC ACID] showed a 50% inhibitory concentration (IC50) at Aminopeptidase N [1] of 220 µM.
`CCCCCC(N)P(=O)(O)O` (stereo unspecified) gave a half-maximal inhibitory concentration (IC50) against Aminopeptidase N [1] of 8.3 µM.
By Ki is commonly meant a measure of affinity in units of concentration, obtained from inhibition or displacement. Take `CC(C)CC(N)P(=O)(O)O` (stereo unspecified): the inhibition constant (Ki) on Aminopeptidase N [5] is 53 µM. In addition, at Aminopeptidase N [1], the IC50 was determined as 37 µM.
On Aminopeptidase N [1], `CC(N)P(=O)(O)Oc1ccc(C(C)(C)C)cc1` (stereo unspecified) gave a half-inhibitory concentration (IC50) of 8.2 µM.
Turning to `CC(C)CC(N)P(=O)(O)Oc1ccccc1` (stereo unspecified), the inhibition constant (Ki) was 53 µM on Aminopeptidase N [5] and 0.23 µM on Cytosol aminopeptidase. This molecule also returned an IC50 on Aminopeptidase N [1] of 9.3 µM.
`CC(C)(C)c1ccc(OP(=O)(O)C(N)CCc2ccccc2)cc1` (stereo unspecified) gave an IC50 on Aminopeptidase N [1] of 1.9 µM.
For the molecule `CC(C)c1ccc(OP(=O)(O)C(N)CCc2ccccc2)cc1` (stereo unspecified), the 50% inhibitory concentration (IC50) on Aminopeptidase N [1] worked out at 0.5 µM.
On to `CCc1ccc(OP(=O)(O)C(C)N)cc1` (stereo unspecified), for which the IC50 on Aminopeptidase N [1] was 8.3 µM.
As for `CCCC(N)P(=O)(O)O` (stereo unspecified), on Aminopeptidase N [1], the IC50 stood at 15 µM.
`CCCCC(N)P(=O)(O)Oc1ccc(C)c(C)c1` (stereo unspecified) registered an IC50 at Aminopeptidase N [1] of 1.4 µM.
In turn, `CCC(N)P(=O)(O)O` (stereo unspecified) showed a half-maximal inhibitory concentration (IC50) on Aminopeptidase N [1] of 50 µM.
Same read-out and setting: for `NC(CCc1ccccc1)P(=O)(O)Oc1ccc(C(=O)O)cc1` (stereo unspecified) the value was 22 µM.
On Aminopeptidase N [1], `Cc1ccc(C)c(OP(=O)(O)C(N)CCc2ccccc2)c1` (stereo unspecified) yielded a half-maximal inhibitory concentration (IC50) of 15 µM.
At Aminopeptidase N [1], `CCCCC(N)P(=O)(O)O` (stereo unspecified) had an IC50 of 75 µM.
Same read-out and setting: for `Cc1ccc(OP(=O)(O)C(N)CCc2ccccc2)cc1C` (stereo unspecified) the value was 2.2 µM.
For the molecule `NC(Cc1ccccc1)P(=O)(O)O` (stereo unspecified), the Ki on Aminopeptidase N [5] was 27.5 µM; on Cytosol aminopeptidase, 0.42 µM. Also, the IC50 against Aminopeptidase N [1] came to 54 µM.
Take `CCCCCC(N)P(=O)(O)Oc1ccccc1` (stereo unspecified): on Aminopeptidase N [1], the IC50 stood at 4.8 µM.
Consider `NC(Cc1ccccc1)P(=O)(O)Oc1ccccc1` (stereo unspecified), for which the inhibitory constant (Ki) came out at 27.5 µM at Aminopeptidase N [5] and 0.42 µM on Cytosol aminopeptidase. Moreover, at Aminopeptidase N [1], the half-inhibitory concentration (IC50) amounted to 8.2 µM.
On to `NC(c1ccccc1)P(=O)(O)Oc1ccccc1` (stereo unspecified), for which the concentration for half-maximal inhibition (IC50) on Aminopeptidase N [1] was 21 µM.
For the molecule `CCC(CC)C(N)P(=O)(O)Oc1ccccc1` (stereo unspecified), the IC50 on Aminopeptidase N [1] is over 100 µM.
On to `CC(C)C(N)P(=O)(O)O` (stereo unspecified), for which the half-maximal inhibitory concentration (IC50) against Aminopeptidase N [1] was found to be 104 µM.
The same measure, in the same setting: for `CCc1ccc(OP(=O)(O)C(N)CCc2ccccc2)cc1` (stereo unspecified) the value was 13 µM.
Regarding `CC(C)C(N)P(=O)(O)Oc1ccccc1` (stereo unspecified), on Aminopeptidase N [1], the IC50 was found to be 14 µM.
For the molecule `Cc1cc(C)c(C)c(OP(=O)(O)C(N)CCc2ccccc2)c1` (stereo unspecified), 5 µM corresponded to half-maximal inhibition against Aminopeptidase N [1] (IC50).
With `CCCCC(N)P(=O)(O)Oc1ccccc1` (stereo unspecified), the IC50 against Aminopeptidase N [1] was 5.6 µM.
Same read-out and setting: for `CCC(N)P(=O)(O)Oc1cc(C)ccc1C` (stereo unspecified) the value was 120 µM; for `NC(CCc1ccccc1)P(=O)(O)Oc1ccccc1` (stereo unspecified), 6.2 µM.
For `CC(C)C[C@H](NC(=O)[C@@H](O)[C@H](N)Cc1ccccc1)C(=O)O` [UBENIMEX], the Activity in the assay on HT-1080 [6] and with PANC-1 [7] was under 10% in each case.
